According to ChEMBL document CHEMBL1123499, “Synthesis, saludiuretic, and antihypertensive activity of 6,7-disubstituted 1(2H)- and 3,4-dihydro-1(2H)-phthalazinones” (1986):

Columns and labels:
[1] = species on record: Rattus norvegicus; assay: Saluretic activity in rats after 5-24 hours, as potassium ion concentration in urine; type: functional
Outline: (§1)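 Male Sabra rats (170-200 g), fasted 18 h, dosed orally 50 mg/kg in saline at 25 mL/kg, eight per compound, two per metabolic cage, no food or water. Urine collected 5 and 24 h after dosing and centrifuged. Chloride titrated with Hg(NO3)2/diphenylcarbazone after HNO3 acidification; Na+ and K+ by atomic absorption.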

[2] = species on record: Rattus norvegicus; assay: Diuretic activity in rats at time intervals of 0-5 hours; type: functional, Urine
Outline: (§2)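 Male Sabra rats (170-200 g), starved 18 h, given 50 mg/kg by stomach tube in saline (25 mL/kg load), eight per compound, saline and furosemide controls run alongside. Held two per metabolic cage at 22 °C without food or water. Urine volume measured at 5 and 24 h collections.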

[3] = species on record: Rattus norvegicus; assay: Saluretic activity in rats after 5-24 hours, as sodium ion concentration in urine; type: functional; outline: as §1
[4] = species on record: Rattus norvegicus; assay: Diuretic activity in rats at time intervals of 0-24 hours; type: functional, Urine; outline: as §2
[5] = species on record: Rattus norvegicus; assay: Saluretic activity in rats after 0-24 hours, as potassium ion concentration in urine; type: functional; outline: as §1
[6] = species on record: Rattus norvegicus; assay: Saluretic activity in rats after 5-24 hours, as chloride ion concentration in urine; type: functional; outline: as §1
[7] = species on record: Rattus norvegicus; assay: Saluretic activity in rats after 0-24 hours, as chloride ion concentration in urine; type: functional; outline: as §1
[8] = species on record: Rattus norvegicus; assay: Saluretic activity in rats after 0-5 hours, as chloride ion concentration in urine; type: functional; outline: as §1
[9] = species on record: Rattus norvegicus; assay: Saluretic activity in rats after 0-5 hours, as sodium ion concentration in urine; type: functional; outline: as §1
[10] = species on record: Rattus norvegicus; assay: Saluretic activity in rats after 0-24 hours, as sodium ion concentration in urine; type: functional; outline: as §1
[11] = species on record: Rattus norvegicus; assay: Saluretic activity in rats after 0-5 hours, as ratio of Na+/K+ ion concentration in urine; type: functional; outline: as §1
[12] = species on record: Rattus norvegicus; assay: Saluretic activity in rats after 5-24 hours, as ratio of Na+/K+ ion concentration in urine; type: functional; outline: as §1
[13] = species on record: Rattus norvegicus; assay: Diuretic activity in rats at time intervals of 5-24 hours; type: functional, Urine; outline: as §2
[14] = species on record: Rattus norvegicus; assay: Saluretic activity in rats after 0-24 hours, as ratio of Na+/K+ ion concentration in urine; type: functional; outline: as §1
[15] = species on record: Rattus norvegicus; assay: Saluretic activity in rats after 0-5 hours, as potassium ion concentration in urine; type: functional; outline: as §1
[16] = species on record: Rattus norvegicus; assay: Compound was tested for antihypertensive activity in rat after 4 hr postdose; type: functional
Outline: (§3)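 DOCA/saline hypertensive Sprague-Dawley rats (250-350 g), six per group, given 10 mg/kg doca s.c. daily with saline until systolic BP reached 170 mmHg (usually 3-4 weeks). Oral 25 mg/kg in 5 mL/kg 1% methylcellulose. Systolic BP by tail-cuff before and 1, 4, 24 h after; drop reported as mean ± SD.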

[17] = species on record: Rattus norvegicus; assay: Compound was tested for antihypertensive activity in rat after 24 hr postdose; type: functional; outline: as §3
[18] = species on record: Rattus norvegicus; assay: Compound was tested for antihypertensive activity in rat after 1 hr postdose; type: functional; outline: as §3

| Compound | Saluretic activity [1] [m equiv kg-1] | Diuretic activity [2] [mL] | Saluretic activity [3] [m equiv kg-1] | Diuretic activity [4] [mL] | Saluretic activity [5] [m equiv kg-1] | Saluretic activity [6] [m equiv kg-1] | Saluretic activity [7] [m equiv kg-1] | Saluretic activity [8] [m equiv kg-1] | Saluretic activity [9] [m equiv kg-1] | Saluretic activity [10] [m equiv kg-1] | Ratio [11] | Ratio [12] | Diuretic activity [13] [mL] | Ratio [14] | Saluretic activity [15] [m equiv kg-1] | Decrease in blood pressure [16] [mmHg] | Decrease in blood pressure [17] [mmHg] | Decrease in blood pressure [18] [mmHg] |
| --- | --- | --- | --- | --- | --- | --- | --- | --- | --- | --- | --- | --- | --- | --- | --- | --- | --- | --- |
| NS(=O)(=O)c1cc2c(O)nncc2cc1Sc1ccccc1 | 4.25 | 2.9 | 4.97 | 7.6 | 5.7 | 4.47 | 8.44 | 3.97 | 2.9 | 7.87 | 2 | 1.17 | 4.7 | 1.38 | 1.45 |  |  |  |
| NS(=O)(=O)c1cc2c(cc1Cl)C(=O)N(c1cccc(C(F)(F)F)c1)NC2 | 3.84 | 1.6 | 5.6 | 6.1 | 4.53 | 6.66 | 8.73 | 2.07 | 1.26 | 6.86 | 1.82 | 1.46 | 4.5 | 1.51 | 0.69 |  |  |  |
| Cn1ncc2cc(S(N)(=O)=O)c(Sc3ccccc3)cc2c1=O | 3.42 | 2.1 | 6.55 | 5.9 | 4.62 | 5.98 | 8.31 | 2.33 | 2.05 | 8.6 | 1.7 | 1.92 | 3.8 | 1.86 | 1.2 |  |  |  |
| NS(=O)(=O)c1cc2c(cc1Cl)CNN(c1cccc(C(F)(F)F)c1)C2=O | 3.42 | 4.9 | 4.9 | 11.6 | 5.41 | 4.69 | 12.6 | 7.91 | 6.17 | 11.07 | 3.1 | 1.43 | 6.7 | 2.05 | 1.99 |  |  |  |
| NS(=O)(=O)c1cc2cnn(-c3cccc(C(F)(F)F)c3)c(=O)c2cc1Cl | 4.67 | 0.9 |  | 4.9 | 5.16 |  |  |  | 0.82 | 7.41 | 1.66 | 1.41 | 4 | 1.44 | 0.49 | 54 | 27.7 | 35.6 |
| NS(=O)(=O)c1cc2c(cc1Cl)N=CNS2(=O)=O [CHLOROTHIAZIDE] | 4.14 | 7.2 | 5.03 | 11.9 | 7.89 | 4.75 | 13.55 | 8.8 | 7.74 | 12.77 | 2.06 | 1.21 | 4.7 | 1.62 | 3.75 |  |  |  |
| NNc1nncc2ccccc12 [HYDRALAZINE] |  |  |  |  |  |  |  |  |  |  |  |  |  |  |  | 75.1 | 35.3 | 72.4 |
| NS(=O)(=O)c1cc2c(cc1Cl)NCNS2(=O)=O [HYDROCHLOROTHIAZIDE] |  |  |  |  |  |  |  |  |  |  |  |  |  |  |  | 36.7 | 18 | 28.6 |
